Here are results for one molecule from ChEMBL document CHEMBL4390679 (J Med Chem, 2019).

The target in series [1] is T1, Oxytocin receptor (Homo sapiens, UniProt P30559).
T1 sequence (P30559 whole entry): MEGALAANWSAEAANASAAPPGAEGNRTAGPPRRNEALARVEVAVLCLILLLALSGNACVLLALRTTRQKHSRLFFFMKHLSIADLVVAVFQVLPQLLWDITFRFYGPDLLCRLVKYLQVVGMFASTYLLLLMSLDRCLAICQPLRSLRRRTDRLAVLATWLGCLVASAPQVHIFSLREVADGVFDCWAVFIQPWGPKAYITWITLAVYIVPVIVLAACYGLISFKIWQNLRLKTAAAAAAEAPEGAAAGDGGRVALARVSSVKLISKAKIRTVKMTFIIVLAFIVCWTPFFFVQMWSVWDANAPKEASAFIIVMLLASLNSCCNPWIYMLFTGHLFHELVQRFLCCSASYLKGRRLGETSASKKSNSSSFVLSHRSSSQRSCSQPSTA
Description: Agonist activity at recombinant human OTR expressed in HEK293 cells assessed as increase in intracellular calcium level measured at 3 secs interval for 5 mins by fura-2/AM dye based micro spectrofluorometric method. Type of series: functional, cell-based. On the technique in general: Calcium flux is commonly read through the fluorescence of an indicator in the cells.

For series [2], the target named is T1, Oxytocin receptor. Description: Displacement of [3H]OT from recombinant human OTR expressed in HEK293 cell membranes measured after 1 hr.
In series [3] the target is Vasopressin V1a receptor (Homo sapiens, UniProt P37288). Description: Agonist activity at recombinant human V1a receptor expressed in HEK293 cells assessed as increase in intracellular calcium level measured at 3 secs interval for 5 mins by fura-2/AM dye based micro spectrofluorometric method. Format: cell-based.
Sequence of Vasopressin V1a receptor (P37288 whole entry): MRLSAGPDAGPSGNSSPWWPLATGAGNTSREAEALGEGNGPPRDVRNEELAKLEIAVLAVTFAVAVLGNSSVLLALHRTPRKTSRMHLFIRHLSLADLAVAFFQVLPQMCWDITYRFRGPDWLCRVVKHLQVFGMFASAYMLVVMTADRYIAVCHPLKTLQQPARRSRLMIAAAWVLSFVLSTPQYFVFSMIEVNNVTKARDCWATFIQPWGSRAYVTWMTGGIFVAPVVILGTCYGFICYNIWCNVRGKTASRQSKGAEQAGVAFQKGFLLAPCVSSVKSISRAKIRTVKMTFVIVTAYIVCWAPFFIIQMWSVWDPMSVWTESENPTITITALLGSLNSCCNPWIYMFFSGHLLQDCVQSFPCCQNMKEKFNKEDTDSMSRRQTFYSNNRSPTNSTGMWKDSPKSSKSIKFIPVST
The target of series [4] is T2, Vasopressin V1b receptor (Homo sapiens, UniProt P47901).
T2 sequence (P47901 whole entry): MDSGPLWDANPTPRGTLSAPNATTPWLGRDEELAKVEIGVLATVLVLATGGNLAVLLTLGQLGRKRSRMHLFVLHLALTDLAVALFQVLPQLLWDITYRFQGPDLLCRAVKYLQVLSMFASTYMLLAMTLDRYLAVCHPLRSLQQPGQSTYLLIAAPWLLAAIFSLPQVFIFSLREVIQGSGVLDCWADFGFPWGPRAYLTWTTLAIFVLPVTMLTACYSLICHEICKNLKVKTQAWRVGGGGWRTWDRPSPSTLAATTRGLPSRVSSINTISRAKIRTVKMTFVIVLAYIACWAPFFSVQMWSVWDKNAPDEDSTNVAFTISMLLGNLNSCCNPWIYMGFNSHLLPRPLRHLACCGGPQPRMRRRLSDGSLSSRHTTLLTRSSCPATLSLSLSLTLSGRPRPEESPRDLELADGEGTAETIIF
Description: Agonist activity at recombinant human V1b receptor expressed in HEK293 cells assessed as increase in intracellular calcium level measured at 3 secs interval for 5 mins by fura-2/AM dye based micro spectrofluorometric method. Type of series: cell-based.

For series [5], the species on record is Homo sapiens. Description: Selectivity ratio of EC50 for recombinant human V1a receptor expressed in HEK293 cells to EC50 for recombinant human OTR expressed in HEK293 cells. Format: cell-based. The method in brief: (§1)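 Agonist response measured in HEK-293 cells stably expressing human OTR, V1aR or V1bR, loaded with 1 µM fura-2/AM for 30 min at 37 °C, washed in HEPES-buffered saline pH 7.4. F340/F380 ratio read every 3 s for 5 min at 37 °C, normalized to baseline and to maximal OT (OTR) or AVP (V1aR, V1bR) response; EC50 taken from these curves. n = 3, 20 cells per dish.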

For series [6], the species on record is Homo sapiens. Description: Selectivity ratio of EC50 for recombinant human V1b receptor expressed in HEK293 cells to EC50 for recombinant human OTR expressed in HEK293 cells. Format: cell-based. An outline of the steps: as §1
Series [7] concerns Mus musculus. Description: Cognition enhancing effect in CD38 knock out Slc:ICR mouse sire model of autism spectrum disorder assessed as latency time to retrieve pups by sires at 100 ng/ml, ip administered as single dose measured after 30 mins by parental retrieval test (reference value: 600 sec). Format: functional.
The subject of series [8] is Mus musculus. Description: Cognition enhancing effect in CD38 knock out Slc:ICR mouse sire model of autism spectrum disorder assessed as latency time to retrieve pups by sires at 100 ng/ml, ip administered as single dose measured after 5 hrs by parental retrieval test (reference value: 233 +/- 68 sec). Type of series: functional.
The subject of series [9] is Mus musculus. Description: Cognition enhancing effect in CD38 knock out Slc:ICR mouse sire model of autism spectrum disorder assessed as latency time to retrieve pups by sires at 100 ng/ml, ip administered as single dose measured after 12 hrs by parental retrieval test (reference value: 233 +/- 68 sec). Format: functional.
Series [10] deals with Mus musculus. Description: Cognition enhancing effect in CD38 knock out Slc:ICR mouse sire model of autism spectrum disorder assessed as latency time to retrieve pups by sires at 100 ng/ml, ip administered as single dose measured after 24 hrs by parental retrieval test (reference value: 233 +/- 68 sec). Type of series: functional.
In series [11] the test system is Mus musculus. Description: Antidepressant-like activity in CD38KOCC Slc:ICR mouse model of autism spectrum disorder assessed as immobility time at 100 ng/ml, ip administered as single dose for 30 mins prior to testing measured for last 4 mins of 6 mins test by tail suspension test (reference value: 74.2 +/- 2.9 sec). Format: functional.
Series [12] deals with Mus musculus. Description: Cognition enhancing effect in CD38KOCC Slc:ICR mouse model of autism spectrum disorder assessed as sucrose consumption over water at 100 ng/ml, ip administered as single dose measured after 60 mins relative to control (reference value: 0.46 +/- 0.04). Type of series: functional.
Series [13] concerns Mus musculus. Description: Cognition enhancing effect in CD38KOCC Slc:ICR mouse model of autism spectrum disorder assessed as sucrose consumption over water at 100 ng/ml, ip administered as single dose measured after 24 hrs relative to control (reference value: 0.46 +/- 0.04). Format: functional.
A short description of series [14]: Plasma concentration in Slc:ICR mouse at 100 ng/g, iv measured immediately by LC-MS/MS analysis. Type of series: ADME, organism-based. Conditions: in vivo. The method in brief:
(§2)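 Male ICR mice (30 g) were given 100 ng/g i.v. via the tail vein. Blood was taken by cardiac puncture immediately and at 5, 15 and 30 min; CSF was taken at 30 min or 12 h. Plasma was deproteinized with acetonitrile/methanol 1:1 containing [13C6,15N]OT internal standard and analysed by LC-MS/MS (C8 column, SRM).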

The nature of series [15]: Half life in Slc:ICR mouse plasma during fast phase at 100 ng/g, iv measured for 15 mins by LC-MS/MS analysis. Format: ADME, organism-based. An outline of the steps:
as §2

A short description of series [16]: Half life in Slc:ICR mouse plasma during slow phase at 100 ng/g, iv measured for 15 to 60 mins by LC-MS/MS analysis. Type of series: ADME, organism-based. The method in brief:
as §2

Series [17] in a line: Drug level in Slc:ICR mouse cerebrospinal fluid at 100 ng/g, iv measured after 30 mins by LC-MS/MS analysis. Type of series: ADME, organism-based. Conditions: in vivo, 0.5 h, BLD = below limit of detection. An outline of the steps: as §2
A short description of series [18]: Drug level in Slc:ICR mouse cerebrospinal fluid at 100 ng/g, iv measured after 12 hrs by LC-MS/MS analysis. The settings on record: in vivo, 12 h, BLD = below limit of detection. Type of series: ADME, organism-based. An outline of the steps: as §2
Series [19] is described as follows: Stability in mouse plasma assessed as parent compound remaining at 50 ng/ml measured after 2 hrs by LC-MS/MS analysis. Type of series: ADME, cell-free. Conditions: read-out: Stability. An outline of the steps:
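Pooled mouse plasma spiked to a final 50 ng/mL was incubated at 37 °C for 1–120 min, quenched with acetonitrile/methanol 1:1 plus internal standard, and analysed by LC-MS/MS. Percent of the initial concentration was calculated; 85–115% was taken as acceptable.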

For series [20], the target named is T3, Oxytocin receptor (Homo sapiens) (UniProt P30559).
T3 sequence (whole entry): T1 sequence (P30559 whole entry)
Description: Displacement of [3H]OT from recombinant human OTR expressed in HEK293 cell membranes assessed as association rate constant for [3H]OT binding. The method in brief:
(§3)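 Membranes from HEK-293 cells stably expressing human OTR (5 µg/well) in 50 mM Tris, 10 mM MgCl2, 0.1% BSA, pH 7.4. [3H]OT added at 200 pM, 500 pM and 1 nM; bound and free separated by rapid filtration at multiple time points to build association curves. Kon and Koff fitted; t1/2 from Koff = ln2/t1/2. Two experiments, each in duplicate.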
On the technique in general: Displacement assays read how much labelled ligand stays bound in the presence of the test substance.

Series [21] addresses T3, Oxytocin receptor (Homo sapiens). Description: Displacement of [3H]OT from recombinant human OTR expressed in HEK293 cell membranes assessed as dissociation rate constant for [3H]OT binding. The method in brief: as §3
Series [22] shares this target. Description: Displacement of [3H]OT from recombinant human OTR expressed in HEK293 cell membranes assessed as dissociation half life for [3H]OT binding. The method in brief:
as §3

Series [23] concerns Mus musculus. Description: Antidepressant-like activity in CD38KOCC Slc:ICR mouse model of autism spectrum disorder assessed as immobility time at 100 ng/ml, ip administered as single dose for 24 hrs prior to testing measured for last 4 mins of 6 mins test by tail suspension test (reference value: 56.5 +/- 18.8 sec).

Starred links: 1 amine or outer side, 2 acyl side, 3 side chain; linkers in the order of their positions; H or OH if unused. Positions of bridges follow the written chain, without caps; N, C: chain ends. Non-standard residues stand in square brackets, D forms with d. Residues, ends and D or L forms follow the SMILES beside them. X1 = O=C(CN(CCCO)[*:1])[*:2] Where only a bound is given, the exact number is not on record here.

Turning to `CC[C@H](C)[C@@H]1NC(=O)[C@H](Cc2ccc(O)cc2)NC(=O)[C@@H](N)CSSC[C@@H](C(=O)N(CCCO)CC(=O)N[C@@H](CC(C)C)C(=O)NCC(N)=O)NC(=O)[C@H](CC(N)=O)NC(=O)[C@H](CCC(N)=O)NC1=O` (H-CYIQNC[X1]LG-NH2; disulfide 1-6), the EC50 (commonly the concentration giving half of the maximal effect) was 0.031 nM in series [1], above 10 nM in series [3] and above 10 nM in series [4]. In addition, the inhibitory constant (Ki) (usually the dissociation constant of the complex between target and ligand, obtained from inhibition or displacement) in [2] was 1.4 nM. For the same molecule, the Ratio EC50 in [5] is above 323; in series [6], above 322. The Time in series [7] is listed as 346 s; in [8] it was 293 s; in series [9] it was 386 s; in [10] it was 100 s; in series [11], 151.83 s; in series [23] it was 157.3 s. For the same molecule, the Ratio in series [12] came to 0.72; in [13] it was 0.67. This molecule had a Cp in series [14] of 108 ng/mL. Also, the half-life – broadly, the time in which the quantity being followed falls by half – in [15] came to 3.1 min; in series [16], 4.23 min. Further, the Drug uptake result in series [17] and in [18] was “Bld” each time. For the same molecule, the remaining at 2 h, 50 ng/ml in series [19] lay in the range of 85 to 115%. In addition, the K is 7.47 ×10⁶ /M/min in [20] and 0.0175 min⁻¹ in series [21]. In addition, in [22], the T1/2 worked out at 36.6 min.
